# From article PMC7357173 (Toxicological Sciences, 2020)
# Where a name gives a salt, the structure may show the parent alone.
# Columns and labels:
# Format in all cases: cell-based, human
# HepG2 cells [1] = assay: Mitochondrial ROS; conditions: HepG2, all timepoints, highest concentration
# HepG2 cells [2] = assay: Cellular ATP
# In short: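 HepG2 in supplemented MEM (10% FBS), kept below 85% confluence and ≤8 passages. Treated with 8-point dilutions from DMSO stocks (0.5% DMSO final) at 37°C, 5% CO2. Cellular ATP read by CellTiterGlo luminescence, normalized to vehicle wells as fold change. Run once, triplicate wells per concentration. PoD taken from Bayesian concentration–response fits.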
# HepG2 cells [3] = assay: Cellular stress panel as a whole; conditions: for bioactivity group: HepG2 cellular stress panel
# In short: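 HepG2 exposed 1, 6 or 24 h to 8 nominal concentrations (0.5% DMSO), one run, 3 technical replicates each. Per-plate raw values divided by the median control and log2-transformed; concentrations log10-transformed. Bayesian fit with a Student's t (5 df) replicate model and well-position scale term. PoD found by linear interpolation; CDS is the fraction of 10 000 samples yielding a PoD.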
# HepG2 cells [4] = assay: Phospholipidosis; conditions: HepG2, 24 h
# In short: (§1)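 High-content imaging of HepG2 seeded at 10 000 (24 h) or 12 500 (6, 1 h) cells/well and adhered overnight. Triplicate wells at 8 concentrations, 0.5% DMSO. Mito-mass stained with a mitochondria-specific fluorescent dye; PLD detected by a dye conjugating to phospholipids. Cells fixed in 4% formaldehyde with Hoechst 33342 where required. Eight fields imaged per well (10×); intensity compared against vehicle wells.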
# HepG2 cells [5] = assay: Glutathione content
# IL-8 = IL-8 secretion, ELISA of HepG2 supernatants; conditions: HepG2, 24 h
# In short: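 HepG2 grown and exposed as for the other assays: 8 concentrations from DMSO stocks, 0.5% DMSO final, 37°C, 5% CO2, triplicate wells, one run. 50 µl of supernatant collected after the incubation and assayed for IL-8 by ELISA kit. Values divided by the plate median control, log2-transformed and fitted by Bayesian concentration–response modelling to give PoD.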
# HepG2 cells [6] = assay: Oxygen consumption rate
# In short: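 HepG2 seeded at 16 000 cells/well, attached overnight, then treated 1, 6 or 24 h; the final 60 min was in unbuffered DMEM (10 mM glucose, 30 mM NaCl, 1 mM pyruvate, 2 mM L-alanyl-glutamine, pH 7.4, 37°C). Four baseline and six post-compound reads (3-min mix, 4-min read). Then oligomycin 1 μM, FCCP 0.5 μM and rotenone/antimycin A 1 μM each. Values baseline-normalized and corrected for nonmitochondrial OCR.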
# HepG2 cells [7] = assay: Mitochondrial mass; conditions: HepG2, 1, 6 and 24 h; subcytotoxic PoD
# In short: as §1
compound,measurement,setting,value
Oc1cc(Cl)ccc1Oc1ccc(Cl)cc1Cl [Triclosan],increase in mitochondrial superoxide (MitoROS),HepG2 cells [1],2- to 4 fold
same,change in cellular ATP,"HepG2 cells [2]; HepG2, 6 h",increase
same,change in cellular ATP,"HepG2 cells [2]; HepG2, 24 h",reduction
"OCCOc1ccccc1 [Phenoxyethanol, 2-Phenoxyethanol]",concentration-responses among all 36 biomarkers,"HepG2 cells [3]; HepG2, up to 1000 µM",no concentration-responses could be detected
"O=C(O)Cc1ccccc1Nc1c(Cl)cccc1Cl [Diclofenac, Diclofenac sodium salt]",estimated plasma Cmax compared with minimum PoD,HepG2 cells [3]; total Cmax of Table 2 vs nominal in vitro PoD,approximately one order of magnitude below the lowest PoD
"C[S+]([O-])CCCCN=C=S [Sulforaphane, L-Sulforaphane]",bioactivity group,HepG2 cells [3],3
O=c1ccc2ccccc2o1 [Coumarin],change in phospholipidosis,HepG2 cells [4],decrease
same,change in glutathione,"HepG2 cells [5]; HepG2, 24 h",increase
same,all PoDs of the panel,"HepG2 cells [3]; HepG2, around the top concentration tested",~1000 µM
same,bioactivity group,HepG2 cells [3],1
same,change in cellular ATP (lowest PoD),"HepG2 cells [2]; HepG2, 6 and 24 h",decrease
same,change in IL-8,IL-8,decrease
Cc1c(C)c2c(c(C)c1O)CCC(C)(COc1ccc(CC3SC(=O)NC3=O)cc1)O2 (stereo not drawn) [Troglitazone],effect on OCR,"HepG2 cells [6]; HepG2, two highest concentrations (40 and 100 µM)",reduced the OCR near to zero
"CCc1ccc(CCOc2ccc(CC3SC(=O)NC3=O)cc2)nc1 (stereo not drawn) [Pioglitazone, Pioglitazone hydrochloride]",change in OCR and reserve capacity,"HepG2 cells [6]; HepG2, concentrations between 40 and 100 µM",increase
same,change in OCR and reserve capacity,"HepG2 cells [6]; HepG2, concentrations up to 10 µM",decrease
"NC(=O)c1cccnc1 [Niacinamide, Nicotinamide]",change in IL-8,IL-8,small but appreciable decrease
"COc1cccc2c1C(=O)c1c(O)c3c(c(O)c1C2=O)C[C@@](O)(C(=O)CO)C[C@@H]3O[C@H]1C[C@H](N)[C@H](O)[C@H](C)O1 [Doxorubicin, Doxorubicin hydrochloride]",change in glutathione,"HepG2 cells [5]; HepG2, 1 h",Increases
same,change in glutathione,"HepG2 cells [5]; HepG2, 24 h",loss
same,change in cellular ATP,"HepG2 cells [2]; HepG2, 6 h",increases
same,change in cellular ATP,"HepG2 cells [2]; HepG2, 24 h",loss
same,change in mitochondrial mass,HepG2 cells [7],increases
